ChEMBL document CHEMBL4138115, “An evaluation of Minor Groove Binders as anti-fungal and anti-mycobacterial therapeutics” (Eur J Med Chem, 2017)
In brackets after ≈: the same amount, converted by molar mass. Activity calls are given as the source filed them. The rule behind the calls is not given here.

How the values were obtained:
Staphylococcus aureus = assay: Antibacterial activity against methicillin-resistant Staphylococcus aureus ATCC 43300 after 18 hrs by two-fold serial dilution assay; format: functional; settings: ATCC 43300, 18 h
Method in brief: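 MRSA ATCC 43300 grown overnight in cation-adjusted Mueller Hinton broth at 37 °C, diluted 40-fold, grown 1.5–3 h to mid-log. Inoculated at 5 × 10⁵ CFU/mL into two-fold compound dilutions (final 32–0.25 range). Incubated 18 h at 37 °C without shaking; OD600 read. Inhibition normalised to media-only and untreated-bacteria controls. MIC taken as lowest concentration giving ≥80% inhibition; duplicates (n = 2).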

[1] = Lipophilicity of the compound assessed as retention time by HPLC method; format: physicochemical
Method in brief: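 Reverse-phase C18 HPLC with water and acetonitrile, each containing 0.1% TFA. Gradient runs from 100% water to 100% acetonitrile over 1 h; lipophilicity reported as retention time in minutes.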

[2] = system: Trypanosoma brucei brucei; assay: Antiparasitic activity against Trypanosoma brucei brucei Lister 427 after 48 hrs by Alamar blue assay; format: functional, organism-based; settings: Lister 427, 48 h
Method in brief: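 Bloodstream-form Lister 427 in HMI-9 with 10% heat-inactivated FBS, counted by haemocytometer and seeded at 2 × 10⁴ cells/mL over serial compound dilutions. After 48 h at 37 °C, 5% CO₂, resazurin (0.49 mM solution in PBS) added for a further 24 h. Fluorescence ex 544/em 590 nm; EC50 from curve fit. Duplicates, at least three independent occasions.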

[3] = Cytotoxicity against HEK293 cells reduction in cell viability after 20 hrs by resazurin dye based fluorescence assay; settings: human
Method in brief: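 HEK-293 cells at 4000 per well in DMEM with 10% FBS, exposed to two-fold dilutions from 32 to 0.25 (final) for 20 h at 37 °C, 5% CO₂. Resazurin added (100 final) for 3 h more; fluorescence ex 560/em 590 nm. CC50 is the concentration giving 50% cytotoxicity. Duplicates.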

Salmon testes DNA = assay: Binding affinity to wild type salmon sperm DNA assessed as change in melting temperature at 10 uM; format: nucleic-acid assay; settings: Salmonidae
Candida albicans = assay: Antifungal activity against Candida albicans ATCC 90028 after 24 hrs by resazurin dye-based two-fold serial dilution assay; format: functional; settings: ATCC 90028, 24 h
[4] = system: Mycobacterium tuberculosis; assay: Antimycobacterial activity against GFP labelled Mycobacterium tuberculosis H37Rv up to 14 days by fluorescence assay; format: functional
Method in brief: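 GFP-labelled Mtb H37Rv at 1 × 10^5 CFU/well in 7H9 broth with 10% OADC and 25 kanamycin. Two-fold compound dilutions were tested. Incubated at 37 °C without shaking.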

Cryptococcus neoformans = assay: Antifungal activity against Cryptococcus neoformans ATCC 208821 after 24 hrs by resazurin dye-based two-fold serial dilution assay; format: functional
Trypanosoma congolense = assay: Antiparasitic activity against Trypanosoma congolense IL3000 after 69 hrs by Alamar blue assay; format: functional, organism-based; settings: IL3000, 69 h
Method in brief: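 Bloodstream-form IL3000 counted electronically and seeded at 1.25 × 10⁵ trypanosomes/ml into threefold serial compound dilutions. Kept 69 h at 34 °C, 5% CO₂, then resazurin (12.5 mg per 100 mL PBS) added for 3 h. Fluorescence ex 536/em 588 nm gives EC50. Three separate assay runs.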

SMILES | MIC80 (Staphylococcus aureus) | Retention_time [1] | EC50 [2] | CC50 at 20 h [3] | ΔTm (Salmon testes DNA) | MIC80 (Candida albicans) | MIC99 [4] | MIC70 (Cryptococcus neoformans) | EC50 (Trypanosoma congolense) | MIC99 ([4]; 336 h)
CC(=O)Nc1cc(C(=O)Nc2cc(C(=O)Nc3nc(C(=O)NCCCN(C)C)c(CCC(C)C)s3)n(C)c2)n(C)c1 | 16 µg/mL (≈ 27.4 µM) | 27.1 min | 28 µM | > 32 µg/mL | 4 °C | > 32 µg/mL | inactive | 16 µg/mL (≈ 27.4 µM) | 9.1 µM | 
CC(C)CCc1sc(NC(=O)c2cc(NC(=O)c3cc(NC(=N)c4ccc(Cl)cc4)cn3C)cn2C)nc1C(=O)NCCCN(C)C | 8 µg/mL (≈ 11.8 µM) | 26.8 min | 13 µM | 10 µg/mL (≈ 14.7 µM) | 4 °C | > 32 µg/mL |  | 4 µg/mL (≈ 5.88 µM) | 4.3 µM | 13 µg/mL (≈ 19.1 µM)
CN(C)CCCNC(=O)c1cc(NC(=O)c2cc(NC(=O)c3cc(NC(=N)c4cnc5ccccc5c4)cn3C)cn2C)cn1C | > 32 µg/mL | 19.7 min | 5.7 µM | > 32 µg/mL | > 17 °C | > 32 µg/mL |  | 8 µg/mL (≈ 12.8 µM) | 0.6 µM | 25 µg/mL (≈ 40.1 µM)
COc1cccc(C(=N)Nc2cc(C(=O)Nc3cc(C(=O)Nc4cc(C(=O)NCCCN(C)C)n(C)c4)n(C)c3)n(C)c2)c1 | > 32 µg/mL | 17.5 min | 44 µM |  | 11 °C | > 32 µg/mL | inactive | >32 µg/mL | 1.4 µM | 
CC(C)CCc1sc(NC(=O)c2cc(NC(=O)c3cc(NC(=N)c4cccc(Cl)c4)cn3C)cn2C)nc1C(=O)NCCCN(C)C | 2 µg/mL (≈ 2.94 µM) | 26.9 min | 13 µM | 9.2 µg/mL (≈ 13.5 µM) | 5 °C | > 32 µg/mL |  | 2 µg/mL (≈ 2.94 µM) | 5.6 µM | 13 µg/mL (≈ 19.1 µM)
CC(C)CCc1sc(NC(=O)c2cc(NC(=O)c3cc(NC(=N)c4ccccc4)cn3C)cn2C)nc1C(=O)NCCCN(C)C | > 32 µg/mL | 26.2 min | 23 µM | > 32 µg/mL | 7 °C | > 32 µg/mL |  | 4 µg/mL (≈ 6.19 µM) | 5.8 µM | 25 µg/mL (≈ 38.7 µM)
CN(C)CCCNC(=O)c1cc(NC(=O)c2cc(NC(=O)c3cc(NC(=N)c4ccccc4)cn3C)cn2C)cn1C | > 32 µg/mL | 17.8 min | > 100 µM |  | 11 °C | > 32 µg/mL | inactive | >32 µg/mL | 2.2 µM | 
CC(C)CCc1sc(NC(=O)c2cc(NC(=O)c3cc(NC(=N)c4cnc5ccccc5c4)cn3C)cn2C)nc1C(=O)NCCCN(C)C | 1 µg/mL (≈ 1.43 µM) | 27.3 min | 3.3 µM | 1.2 µg/mL (≈ 1.72 µM) | 2 °C | > 32 µg/mL | inactive | 0.25 µg/mL (≈ 0.359 µM) | 1.9 µM | 
CC(=O)Nc1cc(C(=O)Nc2cc(C(=O)Nc3cc(C(=O)NCCCN(C)C)n(CCC(C)C)c3)n(C)c2)n(C)c1 | > 32 µg/mL | 22.8 min | 54 µM |  | 3 °C | > 32 µg/mL | inactive | >32 µg/mL | 6.5 µM | 
CC(C)CCn1cc(NC(=O)c2cc(NC(=O)c3cc(NC(=N)c4ccccc4)cn3C)cn2C)cc1C(=O)NCCCN(C)C | > 32 µg/mL | 22.6 min | 33 µM |  | 8 °C | > 32 µg/mL | inactive | >32 µg/mL | 1.2 µM | 
CC(C)CCn1cc(NC(=O)c2cc(NC(=O)c3cc(NC(=N)c4cnc5ccccc5c4)cn3C)cn2C)cc1C(=O)NCCCN(C)C | 32 µg/mL (≈ 47.1 µM) | 24.8 min | 2.7 µM | 12 µg/mL (≈ 17.7 µM) | 17 °C | > 32 µg/mL |  | 8 µg/mL (≈ 11.8 µM) | 0.82 µM | 25 µg/mL (≈ 36.8 µM)
CC(C)CCn1cc(NC(=O)c2cc(NC(=O)c3cc(NC(=N)N)cn3C)cn2C)cc1C(=O)NCCCN(C)C | > 32 µg/mL | 20.1 min | 49 µM | > 32 µg/mL | 4 °C | > 32 µg/mL | inactive | 32 µg/mL (≈ 56.5 µM) | 5.2 µM | 
COc1cccc(C(=N)Nc2cc(C(=O)Nc3cc(C(=O)Nc4cc(C(=O)NCCCN(C)C)n(CCC(C)C)c4)n(C)c3)n(C)c2)c1 | > 32 µg/mL | 23.8 min | 24 µM | > 32 µg/mL | 5 °C | > 32 µg/mL | inactive | >32 µg/mL | 1.4 µM | 
CN(C)CCCNC(=O)c1cc(NC(=O)c2cc(NC(=O)c3cc(NC(=N)N)cn3C)cn2C)cn1C | > 32 µg/mL | 14.2 min | > 100 µM |  | 5 °C | > 32 µg/mL | inactive | >32 µg/mL | 6.2 µM | 
CC(C)CCc1sc(NC(=O)c2cc(NC(=O)c3cc(NC(=N)N)cn3C)cn2C)nc1C(=O)NCCCN(C)C | 16 µg/mL (≈ 27.4 µM) | 23.4 min | 15 µM | 20 µg/mL (≈ 34.2 µM) | 4 °C | > 32 µg/mL | inactive | 4 µg/mL (≈ 6.84 µM) | 6.1 µM | 
CC(=O)Nc1cc(C(=O)Nc2cc(C(=O)Nc3cc(C(=O)NCCCN(C)C)n(C)c3)n(C)c2)n(C)c1 | > 32 µg/mL | 18.3 min | > 100 µM |  | 5 °C | > 32 µg/mL | inactive | >32 µg/mL | 7 µM | 
COc1cccc(C(=N)Nc2cc(C(=O)Nc3cc(C(=O)Nc4nc(C(=O)NCCCN(C)C)c(CCC(C)C)s4)n(C)c3)n(C)c2)c1 | 1 µg/mL (≈ 1.48 µM) | 26.8 min | 17 µM | > 32 µg/mL | 7 °C | > 32 µg/mL |  | 2 µg/mL (≈ 2.96 µM) | 5.8 µM | 25 µg/mL (≈ 37 µM)
